We go through 3 molecules from ChEMBL document CHEMBL1828560, “Design, synthesis and biological study of pinacolyl boronate-substituted stilbenes as novel lipogenic inhibitors” (Bioorg Med Chem Lett, 2011).

Activity calls are given as the source filed them. No cut-off for these calls is given here.

Data set [1] relates to HepG2. Description: Cytotoxicity against human HepG2 cells. Format: cell-based.
Data set [2] deals with HepG2. Description: Inhibition of FAS gene expression in human HepG2 cells at 30 uM after 6 hrs by quantitative RT-PCR. Format: functional, cell-based. Summed up: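 HepG2 cells grown at 37°C, 5% CO2 in DMEM with 10% FBS, penicillin-streptomycin and 20mM glutamine; compounds at 30μM for 6 hours. Total RNA extracted with Trizol; 2 μg reverse-transcribed to cDNA; FAS transcript quantified by real-time qPCR with cyclophilin B as invariant control. Three independent samples averaged; compared with DMSO.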

The test system of data set [3] is FaO. Description: Inhibition of lipogenesis in rat FaO cells assessed as decrease in synthesis rate of palmitate at 20 uM after 12 hrs by deuterium enrichment-GC/MS method in presence of 100 nM insulin. It counts as functional, cell-based. The essentials: (§1)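 Rat hepatoma FAO cells, maintained in DMEM with 10% FBS, treated at 20μM for 12 hours with 100 nM insulin. Cells cultured in DMEM containing 10% 2H2O for 18 hours; deuterium incorporation into palmitate or cholesterol measured by GC/MS to give synthesis rate. Averages of three independent samples vs DMSO.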

Data set [4] relates to HepG2. Description: Inhibition of HMGCR gene expression in human HepG2 cells after 6 hrs by measuring mRNA level of HMGCR using quantitative RT-PCR. It counts as functional, cell-based. The essentials:
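HepG2 cells cultured in DMEM plus 10% FBS, penicillin-streptomycin, 20mM glutamine (37°C, 5% CO2), exposed to a series of concentrations for 6 hours. HMGCR mRNA measured by qRT-PCR: Trizol RNA extraction, 2 μg RNA converted to cDNA, real-time PCR normalized to cyclophilin B.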

The next data set is filed under the species Mus musculus. Description: Toxicity in mouse. To be noted: in vivo. It counts as organism-based.
The test system of data set [5] is FaO. Description: Inhibition of cholesterol biosynthesis in rat FaO cells at 20 uM after 12 hrs by deuterium enrichment-GC/MS method in presence of 100 nM insulin. Format: functional, cell-based. The essentials:
as §1

Take `CC1(C)OB(c2ccc(C=Cc3cc(Cl)cc(Cl)c3)cc2)OC1(C)C` (mixture of isomers): in the data set on HepG2 [1], the Activity entry is listed as “Non-toxic”. Further, in the data set on HepG2 [2], the inhibition result was “Active”.
Turning to `CC1(C)OB(c2ccc(C=Cc3ccc(O)cc3)cc2)OC1(C)C` (mixture of isomers), the inhibition entry in the data set on FaO [3], in the data set on HepG2 [2] and in the data set on FaO [5] was “Active” in each case. Also, the Activity result in the data set with HepG2 [1] and in the data set filed under Mus musculus was “Non-toxic” in each case. Further, the inhibition result with HepG2 [4] is “Dose-dependent effect”.
Turning to `COc1ccc(C=Cc2ccc(B3OC(C)(C)C(C)(C)O3)cc2)cc1` (mixture of isomers), the inhibition result in the data set on HepG2 [4] and with HepG2 [2] was “inactive” in each case.
